In ChEMBL document CHEMBL1153527, “Discovery of a novel series of quinolone and naphthyridine derivatives as potential topoisomerase I inhibitors by scaffold modification” (J Med Chem, 2009):
The source made the active and inactive calls. The rule behind the calls is not given here.

Columns and labels:
[1] = test system: Mus musculus; assay: Toxicity in athymic BALB/c nude mouse xenografted with human HT-29 cells assessed as morbidity at 75 mg/kg, ip for 10 days measured after 30 days; assay type: organism-based; parameters: dose 75 mg/kg, route intraperitoneal; settings: in vivo, 720 h
In short: (§1)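 Nude mouse HT-29 xenograft model as above: female athymic BALB/c, 18-22 g, n=6 per group. Dosing was i.p. daily in 400 μL for 10 consecutive days at 75 or 150 mg/kg, with saline controls. Body weight and tumour volume were recorded every 4 days, and the study ended on day 30. Weights were compared with controls by Student's t test.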

[2] = test system: SK-OV-3; assay: Induction of apoptosis in human SKOV3 cells assessed as morphological changes at 5 ug/mL after 24 hrs by immunostaining; assay type: functional, cell-based
In short: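 SKOV3 and HT-29 cells were treated with 0.25 or 5 μg/mL for 24 h. Cell morphology was assessed by microscopy after fixation in 4% formaldehyde and Hoechst 33342 staining (10 μg/mL), against an untreated control.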

[3] = test system: Mus musculus; assay: Toxicity in athymic BALB/c nude mouse xenografted with human HT-29 cells assessed as change in body weight at 75 mg/kg, ip for 10 days measured after 30 days; assay type: organism-based; parameters: dose 75 mg/kg, route intraperitoneal; settings: in vivo, 720 h; in short: as §1
[4] = test system: HT-29; assay: Antitumor activity against human HT-29 cells xenografted in athymic BALB/c nude mouse at 75 mg/kg, ip for 10 days measured after 30 days relative to placebo control; assay type: functional; settings: route intraperitoneal
In short: (§2)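 Female athymic BALB/c nude mice (35-40 days old, 18-22 g). HT-29 tumours first grown from 1 × 10^7 cells injected s.c. in the axillary fossa, then excised and transplanted. Treatment started at 100-300 mm3. Groups of n=6 were dosed i.p. daily in 400 μL: saline for 10 days, 5 mg/kg for 2 days, or 75/150 mg/kg for 10 days. Caliper volume was V=1/2·a·b². Values are relative to start volume, compared with placebo by Student's t test, and mice were killed on day 30.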

[5] = test system: Mus musculus; assay: Toxicity in athymic BALB/c nude mouse xenografted with human HT-29 cells assessed as morbidity at 150 mg/kg, ip for 10 days measured after 30 days; assay type: organism-based; parameters: dose 150 mg/kg, route intraperitoneal; settings: in vivo, 720 h; in short: as §1
[6] = test system: SK-OV-3; assay: Induction of apoptosis in human SKOV3 cells assessed as apoptotic cells at 5 ug/mL after 24 hrs by annexin V/propidium iodide-based flow cytometry; assay type: functional
In short: (§3)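 SKOV-3 or HT-29 cells (1-5 × 10^6 cells/mL) were incubated with 0, 5 or 10 μg/mL compound for 24 h. They were then washed and stained with EGFP-Annexin V/PI and analysed immediately by flow cytometry. Annexin V+/PI− cells were scored as apoptotic; PI-permeant cells were scored as necrotic.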

[7] = Cytotoxicity against estrogen receptor-negative human […] cells expressing p53 mutant after 48 hrs by SRB assay; assay type: functional, cell-based
In short: (§4)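 Cell lines came from CCRC, Taiwan. Cells were seeded at about 5 × 10^3 per well and left overnight. They were then given serum-free medium containing 0-10 μM compound (0.08-10 μM serial dilutions) for 48 h at 37 °C. Cells were fixed with TCA (10% final), stained with SRB (0.4% final), and the dye was dissolved in 10 mM Tris with A515 read. IC50 was taken from a fitted log concentration-response curve.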

[8] = test system: THP-1; assay: Cytotoxicity against human THP1 cells expressing p53 mutant after 48 hrs by SRB assay; assay type: functional, cell-based; settings: THP-1, 48 h
[9] = test system: PC-3; assay: Cytotoxicity against p53-deficient human PC3 cells after 48 hrs by SRB assay; assay type: functional, cell-based; settings: PC-3, 48 h; in short: as §4
[10] = test system: HT-29; assay: Induction of apoptosis in human HT-29 cells assessed as apoptotic cells at 10 ug/mL after 24 hrs by annexin V/propidium iodide-based flow cytometry; assay type: functional; in short: as §3
[11] = test system: MCF7; assay: Cytotoxicity against estrogen receptor-positive human MCF7 cells expressing wild type p53 after 48 hrs by SRB assay; assay type: functional, cell-based; settings: MCF7, 48 h; in short: as §4
[12] = test system: KB; assay: Cytotoxicity against human KB cells after 48 hrs by MTT assay; assay type: functional, cell-based
[13] = test system: AGS; assay: Cytotoxicity against human AGS cells expressing wild type p53 after 48 hrs by SRB assay; assay type: functional, cell-based; in short: as §4
[14] = test system: Mus musculus; assay: Toxicity in athymic BALB/c nude mouse xenografted with human HT-29 cells assessed as change in body weight at 150 mg/kg, ip for 10 days measured after 30 days; assay type: organism-based; parameters: dose 150 mg/kg, route intraperitoneal; settings: in vivo, 720 h; in short: as §1
[15] = Cytotoxicity against p53-deficient human Hep3B cells after 48 hrs by SRB assay; assay type: functional, cell-based, Hep 3B2; in short: as §4
[16] = test system: Bel-7402; assay: Cytotoxicity against human Bel7402 cells after 48 hrs by MTT assay; assay type: functional, cell-based; settings: Bel-7402, 48 h
[17] = biological target: T1, DNA topoisomerase 1 (Homo sapiens) (UniProt P11387); assay: Inhibition of DNA topoisomerase 1-mediated supercoiled Escherichia coli pBR322 DNA relaxation upto 25 uM after 30 mins
T1 sequence (whole entry): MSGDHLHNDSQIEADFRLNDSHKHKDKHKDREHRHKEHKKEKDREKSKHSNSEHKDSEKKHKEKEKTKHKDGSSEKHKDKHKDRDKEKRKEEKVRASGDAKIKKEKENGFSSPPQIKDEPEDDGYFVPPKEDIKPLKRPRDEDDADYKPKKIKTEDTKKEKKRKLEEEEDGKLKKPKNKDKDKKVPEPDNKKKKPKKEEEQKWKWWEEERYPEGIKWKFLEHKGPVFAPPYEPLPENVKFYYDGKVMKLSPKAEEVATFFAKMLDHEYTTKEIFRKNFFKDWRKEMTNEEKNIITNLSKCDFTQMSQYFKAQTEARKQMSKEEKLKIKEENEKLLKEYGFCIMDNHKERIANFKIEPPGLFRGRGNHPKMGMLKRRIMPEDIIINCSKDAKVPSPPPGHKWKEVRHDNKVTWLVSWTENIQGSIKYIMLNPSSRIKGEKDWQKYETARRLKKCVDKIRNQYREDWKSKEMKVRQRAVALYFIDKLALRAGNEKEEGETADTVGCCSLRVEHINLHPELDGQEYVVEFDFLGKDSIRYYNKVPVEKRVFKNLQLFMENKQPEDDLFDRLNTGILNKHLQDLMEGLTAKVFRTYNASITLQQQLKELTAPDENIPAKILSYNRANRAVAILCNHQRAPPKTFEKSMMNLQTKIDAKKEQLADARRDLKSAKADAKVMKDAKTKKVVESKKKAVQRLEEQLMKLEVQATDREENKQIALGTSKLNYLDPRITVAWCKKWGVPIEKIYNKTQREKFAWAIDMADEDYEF

[18] = test system: HT-29; assay: Antitumor activity against human HT-29 cells xenografted in athymic BALB/c nude mouse at 150 mg/kg, ip for 10 days measured after 30 days relative to placebo control; assay type: functional; settings: route intraperitoneal; in short: as §2
[19] = test system: HT-29; assay: Induction of apoptosis in human HT-29 cells assessed as apoptotic cells at 5 ug/mL after 24 hrs by annexin V/propidium iodide-based flow cytometry; assay type: functional; in short: as §3
[20] = test system: A549; assay: Cytotoxicity against human A549 cells expressing wild type p53 after 48 hrs by SRB assay; assay type: functional, cell-based; settings: A549, 48 h; in short: as §4

CCn1cc(-c2nc3ccc([N+](=O)[O-])cc3o2)c(=O)c2cc(F)c(N3CCNC(C)C3)c(F)c21 (stereo unspecified)
Activity [1]: Non-toxic | Activity [2]: Active | Activity [3]: Non-toxic | Activity [4]: 52% | Activity [5]: Non-toxic | Activity [6]: 7.4% | GI50 [7]: 700 nM | IC50 [7]: 3100 nM | IC50 [8]: 3500 nM | GI50 [9]: 3300 nM | IC50 [9]: 4200 nM | Activity [10]: 35.9% | GI50 [11]: 3000 nM | IC50 [11]: 6800 nM | IC50 [12]: 600 nM | GI50 [13]: 700 nM | IC50 [13]: 3500 nM | Activity [14]: Non-toxic | GI50 [15]: 1500 nM | IC50 [15]: 3900 nM | IC50 [16]: 200 nM | inhibition [17]: inactive | Activity [18]: 65% | Activity [19]: 23.5% | GI50 [20]: 800 nM | IC50 [20]: 1500 nM
